Measured values gathered from unrelated publications.
Lines come from different studies, so protocols differ.
Target: Receptor-interacting serine/threonine-protein kinase 4 (RIPK4, Homo sapiens, UniProt P57078)
Sequence (P57078 1-832, as in one of the studies): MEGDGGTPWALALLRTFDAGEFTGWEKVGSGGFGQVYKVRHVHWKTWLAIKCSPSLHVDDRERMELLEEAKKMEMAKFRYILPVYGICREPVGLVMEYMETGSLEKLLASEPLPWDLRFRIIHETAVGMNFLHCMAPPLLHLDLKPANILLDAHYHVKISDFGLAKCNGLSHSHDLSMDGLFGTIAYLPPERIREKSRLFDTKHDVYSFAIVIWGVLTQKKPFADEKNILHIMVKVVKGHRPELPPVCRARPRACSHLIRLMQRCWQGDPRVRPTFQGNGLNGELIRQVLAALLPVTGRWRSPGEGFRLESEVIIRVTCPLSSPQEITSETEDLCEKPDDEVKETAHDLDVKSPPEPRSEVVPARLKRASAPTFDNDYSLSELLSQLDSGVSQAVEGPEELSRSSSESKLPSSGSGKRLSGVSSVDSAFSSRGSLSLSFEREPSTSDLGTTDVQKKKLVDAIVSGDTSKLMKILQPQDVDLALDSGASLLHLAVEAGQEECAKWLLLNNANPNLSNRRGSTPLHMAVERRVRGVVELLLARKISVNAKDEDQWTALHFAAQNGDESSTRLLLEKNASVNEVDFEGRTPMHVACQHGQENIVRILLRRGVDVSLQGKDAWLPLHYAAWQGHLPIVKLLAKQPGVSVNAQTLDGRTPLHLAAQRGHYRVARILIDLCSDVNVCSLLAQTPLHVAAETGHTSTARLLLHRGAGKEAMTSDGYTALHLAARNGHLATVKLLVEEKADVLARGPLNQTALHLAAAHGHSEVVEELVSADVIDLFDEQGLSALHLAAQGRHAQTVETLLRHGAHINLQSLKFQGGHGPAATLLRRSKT

SMILES | test | conditions | remaining binding [%]
O=C(c1ccc(Nc2ncc(Cl)c(-c3ccc(Cl)s3)n2)cc1)N1CCC(N2CCCC2)CC1 | binding, competition with immobilised ligand | 1 µM | 8
Nc1ncc2c(n1)-c1c([nH]c3ccc(C#CC4CC4)cc13)CCCC2 | binding, competition with immobilised ligand | 1 µM | 100
CN(c1nccc(-c2cnn3ncccc23)n1)C1CC1 | binding | 1 µM | 100
O=C(NCCCN1CCOCC1)c1ccc(Nc2ncc(Cl)c(-c3ccc(Cl)s3)n2)cc1 | binding, competition with immobilised ligand | 1 µM | 46
CN1CCN(c2cnc3c(C4CCN(C(=O)c5ccc(OC(F)(F)F)cc5N)CC4)ncnc3c2)CC1 | cell-free assay, competition with immobilised ligand | 1 µM | 100
CN(CCCC(F)(F)F)c1nccc(-c2cnn3ncccc23)n1 | binding | 1 µM | 100
COc1cnc(Nc2cccc(S(N)(=O)=O)c2)nc1N1CCN(c2ccccc2)CC1 | binding, competition with immobilised ligand | 1 µM | 86
C=CC(=O)N1CCC(C(=O)NCC(=O)N2CCN(c3nc(-c4cnc(N)nc4C(F)F)nc(N4CCOCC4)n3)CC2)CC1 | binding, competition with immobilised ligand | 1 µM | 76
C[C@@H]1CCN(c2nccc(-c3cnn4ncccc34)n2)C1 | binding | 1 µM | 18
O=C(NCC1CCOCC1)c1n[nH]cc1NC(=O)c1c(F)cccc1F | binding, competition with immobilised ligand | 1 µM | 70
C[C@@H](c1ccc(-n2cnc3c(N)ncnc32)cc1)N1CCc2nn(C)c(Cc3ccccc3)c2C1=O | binding, competition with immobilised ligand | 0.1 µM | 40
COc1cc(-c2cn(C3CCc4ccccc4N(CC(F)(F)F)C3=O)nn2)ccc1-n1ccc(C)n1 (stereo not drawn) | cell-free assay, competition with immobilised ligand | 1 µM | 52
Cc1cnn2ncc(-c3ccnc(N(C)C)n3)c2c1 | binding | 1 µM | 80
CS(=O)(=O)N1CCCC(NC(=O)[C@H](CCC2CCCCC2)NC(=O)c2ccc(CNc3ncnc4c3nnn4-c3ccccc3)cc2)C1 (stereo partly drawn) | cell-free assay, competition with immobilised ligand | 0.1 µM | 100
CCN1CCN(Cc2ccc(C(=O)Nc3ccc(C)c(Oc4ccc5c(c4)CC(=O)N5)c3)cc2C(F)(F)F)CC1 | binding, competition with immobilised ligand | 1 µM | 100
CC1=C(C#N)[C@@H](c2ccc3[nH]nc(C)c3c2)C(C#N)=C(c2ccc(Cl)cc2)N1 | cell-free assay, competition with immobilised ligand | 1 µM | 71.8
N[C@@H]1CCN(c2nccc(-c3cnn4ncccc34)n2)C1 | binding | 1 µM | 100
COc1ccc2c(c1)O[C@H](c1ccc(OC)c(OC)c1)C[C@@H]2NC(=O)C1(c2ccc3c(c2)OC(F)(F)O3)CC1 | cell-free assay, competition with immobilised ligand | 1 µM | 75
F[C@@H]1CCN(c2nccc(-c3cnn4ncccc34)n2)C1 | binding | 1 µM | 100
O=C(NCCCN1CCOCC1)c1ccc(Nc2nccc(-c3cc4ccccc4s3)n2)cc1 | binding, competition with immobilised ligand | 1 µM | 47
O=S(=O)(NC1CCC(c2cc(F)ccc2F)(S(=O)(=O)c2ccc(Cl)cc2)CC1)C(F)(F)F (stereo not drawn) | cell-free assay, competition with immobilised ligand | 1 µM | 91
